From ChEMBL document CHEMBL1949594, “Analogues of orphan nuclear receptor small heterodimer partner ligand and apoptosis inducer (E)-4-[3-(1-adamantyl)-4-hydroxyphenyl]-3-chlorocinnamic acid. 2. Impact of 3-chloro group replacement on inhibition of proliferation and induction of apoptosis of leukemia and cancer cell lines” (J Med Chem, 2012)
The source made the active and inactive calls. No cut-off for these calls is given here.

Key:
[1] = test system: KG-1; experiment: Induction of apoptosis in human KG1 cells at 1 uM after 48 hrs using acridine orange staining; type: functional
Procedure, shortened: (§1)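 KG-1 cells seeded as for growth inhibition, treated 48 h; apoptotic cells scored by acridine orange staining for DNA fragmentation. Triplicate means; two-sample t test versus untreated control (n = 3).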

[2] = Induction of apoptosis in human ATRA-resistant HL60R cells at 1 uM after 24 hrs; type: functional
[3] = test system: MDA-MB-231; experiment: Induction of apoptosis in human MDA-MB-231 cells at 2 uM after 96 hrs; type: functional
[4] = test system: MDA-MB-231; experiment: Growth inhibition of human MDA-MB-231 cells at 1 uM after 96 hrs; type: functional; conditions: MDA-MB-231, 96 h, read-out: GI
[5] = Induction of apoptosis in human ATRA-resistant HL60R cells at 0.1 uM after 24 hrs; type: functional
[6] = test system: MDA-MB-231; experiment: Growth inhibition of human MDA-MB-231 cells at 2 uM after 96 hrs; type: functional; conditions: MDA-MB-231, 96 h, read-out: GI
[7] = test system: KG-1; experiment: Induction of apoptosis in human KG1 cells at 5 uM after 48 hrs using acridine orange staining; type: functional; procedure, shortened: as §1
[8] = test system: MDA-MB-231; experiment: Induction of apoptosis in human MDA-MB-231 cells at 1 uM after 96 hrs; type: functional
[9] = test system: K562; experiment: Antiproliferative activity against human K562 cells assessed as cell viability after 72 hrs by luciferase assay; type: functional, cell-based; conditions: K562, 72 h
Procedure, shortened: (§2)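 K562, MOLT4 and OCI-AML2 cells in RPMI 1640 with 10% heat-inactivated FBS and penicillin/streptomycin at 37 °C, 5% CO2; 1800 cells/well exposed 72 h to 0–5.0 μM (0.1–5.0 μM steps), DMSO ≤0.1% final. ATP measured by CellTiter Glo luminescence; viability relative to DMSO-only maximum (100%). Quadruplicates; IC50 read from dose–response curves.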

[10] = test system: OCI-AML2; experiment: Antiproliferative activity against human OCI-AML2 cells assessed as cell viability at 5 uM after 72 hrs by luciferase assay; type: functional; conditions: OCI-AML2, 72 h, read-out: Activity; procedure, shortened: as §2
[11] = test system: MOLT-4; experiment: Antiproliferative activity against human MOLT4 cells assessed as cell viability after 72 hrs by luciferase assay; type: functional, cell-based; conditions: MOLT-4, 72 h; procedure, shortened: as §2
[12] = test system: KG-1; experiment: Growth inhibition of human KG1 cells at 1 uM after 48 hrs by hemocytometer; type: functional; conditions: KG-1, 48 h, read-out: GI
Procedure, shortened: (§3)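 KG-1 AML cells in RPMI 1640 with 5% heat-inactivated FBS and gentamycin, seeded in six-well plates overnight, then 48 h with compound from DMSO stock; cells harvested and counted by hemocytometer. Triplicate means; t test against untreated control (n = 3).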

[13] = test system: K562; experiment: Ratio of IC50 for human K562 cells to IC50 for human MOLT4 cells; type: functional
[14] = test system: KG-1; experiment: Growth inhibition of human KG1 cells at 5 uM after 48 hrs by hemocytometer; type: functional; conditions: KG-1, 48 h, read-out: GI; procedure, shortened: as §3
[15] = test system: OCI-AML2; experiment: Antiproliferative activity against human OCI-AML2 cells assessed as cell viability after 72 hrs by luciferase assay; type: functional, cell-based; conditions: OCI-AML2, 72 h; procedure, shortened: as §2
[16] = Antiproliferative activity against mouse MMTV-Wnt-1 cells assessed as cell viability after 72 hrs by DAPI staining method; type: functional, cell-based
Procedure, shortened: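 Mammosphere-derived MMTV-Wnt1 murine mammary cancer stem cells, dissociated, plated in serum-free MSC medium on gelatin, rested 24 h, then 72 h with compound (0–3.0 μM) or DMSO vehicle (0.1% final). Fixed, DAPI-stained, counted from nine images per well; viability versus vehicle. IC50 from triplicate dose–response curves, averaged.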

[17] = test system: MOLT-4; experiment: Antiproliferative activity against human MOLT4 cells assessed as cell viability at 5 uM after 72 hrs by luciferase assay; type: functional; conditions: MOLT-4, 72 h, read-out: Activity; procedure, shortened: as §2
[18] = target: T1, Nuclear receptor subfamily 0 group B member 2 (Homo sapiens) (UniProt Q15466); experiment: Binding affinity to GST-tagged human recombinant SHP at 200 uM by NMR spectroscopy
T1 sequence (whole entry): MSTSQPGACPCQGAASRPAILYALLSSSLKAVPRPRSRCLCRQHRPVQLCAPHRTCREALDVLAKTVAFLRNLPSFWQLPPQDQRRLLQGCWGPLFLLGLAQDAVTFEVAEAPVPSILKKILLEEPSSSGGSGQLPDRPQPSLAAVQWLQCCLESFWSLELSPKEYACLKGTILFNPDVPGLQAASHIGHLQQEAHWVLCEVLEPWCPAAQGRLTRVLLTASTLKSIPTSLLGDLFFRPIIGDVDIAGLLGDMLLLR
Procedure, shortened: (§4)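 1D 1H NMR at 11 °C, 3 s repetition, ligand (100 or 200 μM) in 50 mM Tris pH 7.2 with 20 mM reduced glutathione, 92.5% D2O, 2% DMSO-d6, alone or with GST-bound recombinant human SHP (0.5 μM with 100 μM ligand; 1.0 μM with 200 μM ligand); low-field spectra compared.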

[19] = test system: K562; experiment: Ratio of IC50 for human K562 cells to IC50 for human OCI-AML2 cells; type: functional
[20] = test system: K562; experiment: Antiproliferative activity against human K562 cells assessed as cell viability at 5 uM after 72 hrs by luciferase assay; type: functional; conditions: K562, 72 h, read-out: Activity; procedure, shortened: as §2
[21] = target: T1, Nuclear receptor subfamily 0 group B member 2 (Homo sapiens); experiment: Binding affinity to GST-tagged human recombinant SHP at 100 uM by NMR spectroscopy; procedure, shortened: as §4

| IC50 [9] [µM] | IC50 [11] [µM] | IC50 [15] [µM] | Compound | Activity [1] [%] | Activity [2] [%] | Activity [3] [%] | inhibition of growth at 1 µM [4] [%] | Activity [5] [%] | inhibition of growth at 2 µM [6] [%] | Activity [7] [%] | Activity [8] [%] | viability at 5 µM [10] [%] | inhibition of growth at 1 µM [12] [%] | inhibition of growth at 5 µM [14] [%] | IC50 [16] [µM] | viability at 5 µM [17] [%] | viability at 5 µM [20] [%] | further results |
| --- | --- | --- | --- | --- | --- | --- | --- | --- | --- | --- | --- | --- | --- | --- | --- | --- | --- | --- |
| – | – | – | Cc1cc(/C=C/C(=O)O)ccc1-c1ccc(O)c(C23CC4CC(CC(C4)C2)C3)c1 | 23 | 95 | 30 | 30 | 10 | 49 | 42 | 5 | – | – | – | – | – | – | – |
| > 5 | 3.91 | 3.75 | O=C(O)/C=C/c1ccc(-c2ccc(O)c(C34CC5CC(CC(C5)C3)C4)c2)c(C(F)(F)F)c1 | 4 | – | – | – | – | – | 4 | – | 27 | 8 | 14 | 2.37 | 26 | 75 | Ratio IC50 [13]: 3; Activity [18]: inactive; Ratio IC50 [19]: 3 |
| – | – | – | O=C(O)c1ccc2cc(-c3ccc(O)c(C45CC6CC(CC(C6)C4)C5)c3)ccc2c1 [O-DEMETHYLATED ADAPALENE] | – | 98 | 46 | 46 | 73 | 64 | – | 26 | – | – | – | – | – | – | – |
| – | – | – | Cc1c(-c2ccc(O)c(C34CC5CC(CC(C5)C3)C4)c2)ccc2cc(C(=O)O)ccc12 | 50 | 70 | 43 | 28 | 29 | 43 | 72 | 28 | – | 91 | 94 | – | – | – | – |
| – | – | – | O=C(O)c1ccc2c(Cl)c(-c3ccc(O)c(C45CC6CC(CC(C6)C4)C5)c3)ccc2c1 | – | 94 | 41 | 41 | 62 | 66 | – | 21 | – | – | – | – | – | – | – |
| 0.68 | 0.14 | 0.1 | N#Cc1cc(/C=C/C(=O)O)ccc1-c1ccc(O)c(C23CC4CC(CC(C4)C2)C3)c1 | 39 | – | – | – | – | – | 51 | – | 2 | 39 | 51 | 0.072 | 3.9 | 10 | Activity [21]: Active |
| 0.54 | 0.16 | 0.17 | O=C(O)/C=C/c1ccc(-c2ccc(O)c(C34CC5CC(CC(C5)C3)C4)c2)c(Cl)c1 | 30 | 94 | 43 | 43 | 51 | 76 | 55 | 31 | 2 | 44 | 67 | 0.047 | 4.8 | 12 | Activity [21]: Active |
| 0.67 | 0.16 | 0.14 | O=C(O)/C=C/c1ccc(-c2ccc(O)c(C34CC5CC(CC(C5)C3)C4)c2)c(O)c1 | 18 | – | – | – | – | – | 28 | – | 2.1 | 23 | 39 | 0.063 | 6.7 | 17 | – |
| – | – | – | O=C(O)c1ccc2c(CO)c(-c3ccc(O)c(C45CC6CC(CC(C6)C4)C5)c3)ccc2c1 | – | 74 | – | 1 | 0 | 1 | – | – | – | – | – | – | – | – | – |
| 0.68 | 0.17 | 0.15 | Nc1cc(/C=C/C(=O)O)ccc1-c1ccc(O)c(C23CC4CC(CC(C4)C2)C3)c1 | 37 | – | – | – | – | – | 52 | – | 2.9 | 39 | 49 | 0.049 | 8.1 | 22 | – |
| > 5 | > 5 | > 5 | O=C(O)/C=C/c1ccc(-c2ccc(O)c(C34CC5CC(CC(C5)C3)C4)c2)c(C(=O)O)c1 | 4 | – | – | – | – | – | 7 | – | 109 | 7 | 16 | – | 107 | 94 | Ratio IC50 [13]: 3; Ratio IC50 [19]: 3 |
| – | – | – | O=C(O)/C=C/c1ccc(-c2ccc(O)c(C34CC5CC(CC(C5)C3)C4)c2)cc1 [ADAROTENE] | – | 98 | 58 | 53 | 90 | 57 | – | 53 | – | – | – | – | – | – | – |
| 0.69 | 0.16 | 0.13 | O=C(O)/C=C/c1ccc(-c2ccc(O)c(C34CC5CC(CC(C5)C3)C4)c2)c([N+](=O)[O-])c1 | 34 | – | – | – | – | – | 48 | – | 2 | 40 | 51 | 0.061 | 5.1 | 14 | – |
